These results are taken from ChEMBL document CHEMBL3627706, “Syntheses and evaluation of substituted aromatic hydroxamates and hydroxamic acids that target Mycobacterium tuberculosis” (2015).

The test system of assay [1] is Mycobacterium tuberculosis. Put plainly: Antimycobacterial activity against Mycobacterium tuberculosis in GAS medium by microplate alamar blue assay. Type of assay: functional. In short, it runs like this:
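Microplate alamar blue assay against M. tuberculosis grown in glycerol-alanine-salts (GAS) medium. MIC is reported in µM.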
Background: Alamar Blue is a resazurin reagent that responds to reducing activity.

Assay [2] concerns Mycobacterium tuberculosis. Put plainly: Antimycobacterial activity against Mycobacterium tuberculosis in 7H12 medium by microplate alamar blue assay. Type of assay: functional. In a few lines:
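Microplate alamar blue assay against M. tuberculosis in 7H12 medium (7H9 plus casitone, palmitic acid, albumin and catalase). MIC is reported in µM.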

The test system of assay [3] is Micrococcus luteus. Put plainly: Antibacterial activity against Micrococcus luteus ATCC 10240 after 21 hrs by Kirby-Bauer agar diffusion assay. Type of assay: functional. In a few lines:
(§1)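 Agar diffusion assay. Test solutions were made at 20 mM in DMSO and diluted 10-fold with MeOH to 2 mM. Plates were incubated at 37 °C for 21 h. Inhibition zone diameters are recorded in mm, with unclear or very unclear zones flagged.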
On the technique in general: Agar diffusion results depend on both activity and mobility in agar.

Assay [4] deals with Micrococcus luteus. Briefly: Antibacterial activity against Micrococcus luteus ATCC 10240 assessed as very unclear inhibition zone after 21 hrs by Kirby-Bauer agar diffusion assay. The assay is classed as functional. In short, it runs like this: as §1
In assay [5] the test system is Mycolicibacterium vaccae. Briefly: Antibacterial activity against Mycobacterium vaccae IMET 10670 after 44 hrs by Kirby-Bauer agar diffusion assay. Type of assay: functional. In short, it runs like this: (§2)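 Test solutions for the agar diffusion assay were 20 mM in DMSO, diluted 10-fold with MeOH to 2 mM. M. vaccae plates were incubated at 37 °C for 44 h. Inhibition zones are recorded in mm, with unclear or very unclear zones flagged.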

In assay [6] the test system is Pseudomonas aeruginosa. Briefly: Antibacterial activity against Pseudomonas aeruginosa K799/61 after 21 hrs by Kirby-Bauer agar diffusion assay. The assay is classed as functional. In short, it runs like this:
as §1

The subject of assay [7] is Bacillus spizizenii. Put plainly: Antibacterial activity against Bacillus subtilis ATCC 6633 after 21 hrs by Kirby-Bauer agar diffusion assay. The assay is classed as functional. In a few lines: as §1
Assay [8] concerns Pseudomonas aeruginosa. Briefly: Antibacterial activity against wild type Pseudomonas aeruginosa K799 after 21 hrs by Kirby-Bauer agar diffusion assay. Type of assay: functional. In short, it runs like this: as §1
Assay [9] concerns Escherichia coli. Briefly: Antibacterial activity against Escherichia coli DC2 after 21 hrs by Kirby-Bauer agar diffusion assay. Type of assay: functional. In a few lines:
as §1

In the next assay the test system is Staphylococcus aureus. Put plainly: Antibacterial activity against Staphylococcus aureus SG511 after 21 hrs by Kirby-Bauer agar diffusion assay. The assay is classed as functional. In short, it runs like this: as §1
Assay [10] concerns Escherichia coli. Put plainly: Antibacterial activity against Escherichia coli DC2 assessed as unclear inhibition zone after 21 hrs by Kirby-Bauer agar diffusion assay. The assay is classed as functional. In short, it runs like this: as §1
Assay [11] has as its system Mycolicibacterium vaccae. Briefly: Antibacterial activity against Mycobacterium vaccae IMET 10670 assessed as unclear inhibition zone after 44 hrs by Kirby-Bauer agar diffusion assay. The assay is classed as functional. In short, it runs like this: as §2
In assay [12] the test system is Pseudomonas aeruginosa. Put plainly: Antibacterial activity against Pseudomonas aeruginosa K799/61 assessed as unclear inhibition zone after 21 hrs by Kirby-Bauer agar diffusion assay. Type of assay: functional. In a few lines:
as §1

Assay [13] relates to Mycolicibacterium vaccae. Briefly: Antibacterial activity against Mycobacterium vaccae IMET 10670 assessed as very unclear inhibition zone after 44 hrs by Kirby-Bauer agar diffusion assay. The assay is classed as functional. In short, it runs like this:
as §2

Assay [14] deals with Pseudomonas aeruginosa. Put plainly: Antibacterial activity against wild type Pseudomonas aeruginosa K799 assessed as unclear inhibition zone after 21 hrs by Kirby-Bauer agar diffusion assay. The assay is classed as functional. In a few lines: as §1
For assay [15], the system named is Pseudomonas aeruginosa. Put plainly: microbe, parasite or virus in culture. The note with it: K799/61, 21 h, read-out: DIZ.
The subject of assay [16] is Bacillus spizizenii. Put plainly: Antibacterial activity against Bacillus subtilis ATCC 6633 at 1.66 microg/ml after 21 hrs by Kirby-Bauer agar diffusion assay. The assay is classed as functional. Conditions: ATCC 6633, 21 h, read-out: DIZ.

In general, MIC refers to the lowest concentration found to suppress growth.

In brackets after ≈: the same amount, converted by molar mass.

In the case of `O=C(NOCc1ccccc1)c1ccc([N+](=O)[O-])cc1`, the MIC in [1] was found to be 13.6 µM (≈ 3.7 µg/mL); in assay [2], 90.4 µM (≈ 24.6 µg/mL).
In the same order, the values of `O=C(CC(=O)OCc1ccccc1)NOCc1ccccc1` are 27.1 µM (≈ 8.11 µg/mL) and 86.6 µM (≈ 25.9 µg/mL).
For the compound `O=C(NOCc1ccccc1)c1cc([N+](=O)[O-])cc(C(F)(F)F)c1`, the MIC in assay [1] is 10.7 µM (≈ 3.62 µg/mL); in [2] it was > 100 µM. For the same compound, the “diameter of the inhibition zone (DIZ)” value was found to be 14 mm in the assay on Micrococcus luteus [3]; 20 mm in the assay on Micrococcus luteus [4]; 45 mm in the assay with Mycolicibacterium vaccae [5]; 0 mm in the assay on Pseudomonas aeruginosa [6]; 16 mm in the assay with Bacillus spizizenii [7]; 0 mm with Pseudomonas aeruginosa [8]. The “diameter of the inhibition zone (DIZ)” value was 0 mm in the assay on Escherichia coli [9] and 20 mm with Staphylococcus aureus.
As to `O=C(NOCc1ccccc1)c1ccc(Cl)cc1`, the MIC in assay [1] was found to be 15.5 µM (≈ 4.07 µg/mL); in assay [2], 47.3 µM (≈ 12.4 µg/mL). Besides, the “diameter of the inhibition zone (DIZ)” value came out at 19 mm in the assay on Micrococcus luteus [3]; 15 mm in the assay on Mycolicibacterium vaccae [5]; 14 mm in the assay on Pseudomonas aeruginosa [6]; 19 mm with Bacillus spizizenii [7]; 14 mm with Pseudomonas aeruginosa [8]; 0 mm with Escherichia coli [9]. Moreover, the “diameter of the inhibition zone (DIZ)” value in the assay on Staphylococcus aureus is on record as 19 mm.
In the case of `O=C(NOCc1ccccc1)c1ccccc1`, the MIC in [1] is 48.5 µM (≈ 11 µg/mL); in assay [2], > 100 µM.
Regarding `O=C(CC(=O)OCc1ccc([N+](=O)[O-])cc1)NO`, the MIC in [1] and in assay [2] was > 100 µM each time.
On to `CC(C)(C)[Si](C)(C)ONC(=O)c1cc([N+](=O)[O-])cc(C(F)(F)F)c1`, for which the MIC in [1] and in assay [2] was > 100 µM in each case. Also, the “diameter of the inhibition zone (DIZ)” value with Micrococcus luteus [3] came to 0 mm; in the assay with Mycolicibacterium vaccae [5], 14 mm; in the assay with Escherichia coli [10], 17 mm; in the assay with Pseudomonas aeruginosa [6], 0 mm; with Bacillus spizizenii [7] it was 20 mm; in the assay on Pseudomonas aeruginosa [8], 0 mm. In the assay with Staphylococcus aureus, the “diameter of the inhibition zone (DIZ)” value is on record as 0 mm.
For `O=C(NO)c1ccc(F)cc1`, the MIC in [1] and in assay [2] was > 100 µM each time.
Regarding `CCOc1ccc(C(=O)NOCc2ccccc2)cc1`, the MIC in [1] was 47.3 µM (≈ 12.8 µg/mL); in assay [2], > 100 µM.
In the case of `C=CCONC(=O)c1ccccc1`, the MIC in assay [1] and in assay [2] was > 100 µM throughout.
Regarding `C=CCONC(=O)c1ccc([N+](=O)[O-])cc1`, the MIC in [1] is 37.6 µM (≈ 8.36 µg/mL); in assay [2] it was > 100 µM.
With `COC(=O)c1cc([N+](=O)[O-])cc(C(F)(F)F)c1`, the values for the MIC in assay [1] and in assay [2] were 30 µM (≈ 7.46 µg/mL) and > 100 µM, respectively.
Take `O=C(NOCc1ccccc1)c1cc(Br)cc(C(F)(F)F)c1`: the MIC in [1] was 80.5 µM (≈ 30.1 µg/mL); in [2], > 100 µM. Besides, the “diameter of the inhibition zone (DIZ)” value is reported as 32 mm with Mycolicibacterium vaccae [11]; 16 mm in the assay with Micrococcus luteus [3]; 26 mm with Mycolicibacterium vaccae [5]; 0 mm in the assay on Pseudomonas aeruginosa [6]; 17.5 mm in the assay with Bacillus spizizenii [7]; 0 mm in the assay on Pseudomonas aeruginosa [8]. The “diameter of the inhibition zone (DIZ)” value in the assay on Escherichia coli [9] turned out to be 10 mm; with Staphylococcus aureus, 20 mm.
On to `C=CCONC(=O)c1cc([N+](=O)[O-])cc(C(F)(F)F)c1`, for which the values for the MIC in assay [1] and in assay [2] were 43.2 µM (≈ 12.5 µg/mL) and > 100 µM, respectively.
Consider `CCOc1ccc(C(=O)NO)cc1`, for which the MIC in assay [1] was > 100 µM; in [2] it was 48.1 µM (≈ 8.71 µg/mL). The “diameter of the inhibition zone (DIZ)” value in the assay on Micrococcus luteus [3] amounted to 0 mm; in the assay on Mycolicibacterium vaccae [5] it was 0 mm; in the assay with Pseudomonas aeruginosa [12] it was 14 mm; in the assay with Bacillus spizizenii [7] it was 20 mm; in the assay with Pseudomonas aeruginosa [8] it was 0 mm; in the assay with Escherichia coli [9], 0 mm. Also, the “diameter of the inhibition zone (DIZ)” value with Staphylococcus aureus is 17 mm.
In the case of `O=C(NOCc1ccccc1)c1ccc(F)cc1`, the MIC in assay [1] is 42.3 µM (≈ 10.4 µg/mL); in [2], > 100 µM.
As to `CO[C@H]1/C=C/O[C@@]2(C)Oc3c(C)c(O)c4c(O)c(c(/C=N/N5CCN(C)CC5)c(O)c4c3C2=O)NC(=O)/C(C)=C\C=C\[C@H](C)[C@H](O)[C@@H](C)[C@@H](O)[C@@H](C)[C@H](OC(C)=O)[C@@H]1C` [RIFAMPIN], the figures for the MIC in [1] and in assay [2] were < 0.016 µM and 0.03 µM (≈ 0.0247 µg/mL), respectively.
In the same order, the values of `CC(C)(C)[Si](C)(C)ONC(=O)CC(=O)OCc1ccc([N+](=O)[O-])cc1` are 3.04 µM (≈ 1.12 µg/mL) and > 100 µM.
For `O=C(NO)c1ccc([N+](=O)[O-])cc1`, the MIC in [1] is 0.71 µM (≈ 0.129 µg/mL); in assay [2] it was 7.79 µM (≈ 1.42 µg/mL). Moreover, the “diameter of the inhibition zone (DIZ)” value in the assay with Mycolicibacterium vaccae [11] is reported as 33 mm; with Micrococcus luteus [3], 0 mm; in the assay with Mycolicibacterium vaccae [5] it was 30 mm; in the assay on Pseudomonas aeruginosa [6] it was 0 mm; in the assay on Bacillus spizizenii [7], 0 mm; with Pseudomonas aeruginosa [8] it was 13 mm. Also, the “diameter of the inhibition zone (DIZ)” value in the assay on Escherichia coli [9] and in the assay on Staphylococcus aureus was 0 mm in each case.
Consider `C=CCONC(=O)CC(=O)OCc1ccc([N+](=O)[O-])cc1`, for which the values for the MIC in assay [1] and in assay [2] were 98.6 µM (≈ 29 µg/mL) and 98.7 µM (≈ 29 µg/mL), respectively.
Consider `O=C(NO)c1ccc(Cl)cc1`, for which the MIC in assay [1] and in [2] was > 100 µM each time. In addition, the “diameter of the inhibition zone (DIZ)” value was 0 mm with Micrococcus luteus [3]; 15.5 mm with Mycolicibacterium vaccae [13]; 18 mm with Pseudomonas aeruginosa [12]; 0 mm in the assay with Bacillus spizizenii [7]; 0 mm in the assay with Pseudomonas aeruginosa [8]; 16 mm with Escherichia coli [9]. Moreover, in the assay on Staphylococcus aureus, the “diameter of the inhibition zone (DIZ)” value was found to be 0 mm.
Regarding `CC(C)(C)[Si](C)(C)ONC(=O)c1ccccc1`, the figures for the MIC in [1] and in assay [2] were 24.3 µM (≈ 6.11 µg/mL) and > 50 µM, respectively. In addition, the “diameter of the inhibition zone (DIZ)” value in the assay on Micrococcus luteus [3] is given as 0 mm; in the assay on Mycolicibacterium vaccae [5], 26 mm; in the assay on Pseudomonas aeruginosa [14] it was 18 mm; in the assay with Pseudomonas aeruginosa [6], 0 mm; in the assay on Bacillus spizizenii [7] it was 0 mm; in the assay on Pseudomonas aeruginosa [8] it was 14 mm. The “diameter of the inhibition zone (DIZ)” value in the assay on Escherichia coli [9] and in the assay on Staphylococcus aureus was 0 mm each time.
In the case of `O=C(O)c1cn(C2CC2)c2cc(N3CCNCC3)c(F)cc2c1=O` [CIPROFLOXACIN], the “diameter of the inhibition zone (DIZ)” value in the assay with Micrococcus luteus [3] came to 0 mm; with Mycolicibacterium vaccae [5], 20 mm; with Pseudomonas aeruginosa [6], 19 mm; in the assay on Pseudomonas aeruginosa [8], 23 mm; with Staphylococcus aureus, 18 mm. The zone of inhibition at 1.66 µg/mL in the assay on Pseudomonas aeruginosa [15] was determined as 26 mm; in the assay on Bacillus spizizenii [16] it was 19 mm.
For the compound `O=C(NO)c1cc([N+](=O)[O-])cc(C(F)(F)F)c1`, the MIC in assay [1] was > 100 µM; in [2] it was 19.5 µM (≈ 4.87 µg/mL).
